The record followed here is paper PMC7741178 (Bioorganic & medicinal chemistry, 2020).

Holding throughout (type): cell-based
The test system of data set [1] is MT-4 cells. As to the kind of experiment: Cytotoxicity in MT-4 cells. As to conditions: CC50 MT-4 cells / IC50 CD4 down-modulation.
Data set [2] addresses human CD4 (CD4-YFP) (Homo sapiens, UniProt P01730). As to the kind of experiment: CD4 down-modulation in CD4-YFP transfected CHO cells. As to conditions: for CD4 down-modulation (in words): CD4-YFP CHO cells. The procedure, abridged:
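CHO cells stably expressing human CD4 fused at its C-terminus to YFP were exposed for 24 h at 37 °C to 1:5 serial dilutions of test compound. Cells were washed, fixed in 1% formaldehyde, and read at once by flow cytometry (488 nm laser). YFP MFI was expressed as % of matched untreated cells, after subtracting the background of non-transfected cells. IC50 is the 50% decrease in CD4. Mean ± SD, n = 3.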

Data set [3] deals with HIV-1 NL4.3 (X4). As to the kind of experiment: HIV-1 NL4.3 replication in MT-4 cells. As to conditions: HIV-1 NL4.3 in MT-4 cells. The procedure, abridged: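 MT-4 cells at 3.75×10^5 cells/mL in RPMI 1640 with 10% FBS and 2 mM L-glutamine were preincubated 15 min with test compound. HIV-1 NL4.3 (30 pg/well) was then added and cells were kept at 37 °C. On day 4, viability was read by MTS/PES at 490 and 700 nm, giving the IC50 for viral replication. Mean ± SD, n = 2 or 3.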

For `C=C1CN(S(=O)(=O)c2ccc(C)cc2)CCc2cc(CC(C)C)cc(n2)CCN(S(=O)(=O)c2ccc(C)cc2)C1.Cl` [Compound 3k, 13-Isobutyl-6-methylene-4,8-di(p-toluenesulfonyl)-4,8,15-triazabicyclo[9.3.1]pentadeca-1(15),11,13-triene], the “therapeutic indices (CC50/IC50 for CD4)” value in data set [1] was “exceeding 100”.
As for `C=C1CN(S(=O)(=O)c2ccc(C)cc2)Cc2cccc3cc4cccc(c4nc23)CN(S(=O)(=O)c2ccc(C)cc2)C1` [Compound 23, 9-Methylene-7,11,19-7,11-bis(p-toluenesulfonyl)-triazatetracyclo[15.3.1.0^5,20.0^13,18]henicosa-1(21),2,4,13,15,17,19-heptaene], the “CD4 down-modulation (in words)” value in data set [2] was “no observable”. Further, the “anti-HIV activity (in words)” value in data set [3] is “no observable”.
As for `Cc1ccc(S(=O)(=O)N2CCc3cc(C(C)(C)C)cc(n3)CCN(S(=O)(=O)c3ccc(C)cc3)CC2)cc1` [Compound 16, 12-tert-Butyl-4,7-bis(p-toluenenesulfonyl)-4,7,14-triazabicyclo[8.3.1]tetradeca-1(14),1 0,12-triene], in data set [2], the “CD4 down-modulation (in words)” value was “no observable”. Further, in data set [3], the “anti-HIV activity (in words)” value is on record as “no observable”.
Take `C=C1CN(S(=O)(=O)c2ccc(C)cc2)CCc2cc(CCCC)cc(n2)CCN(S(=O)(=O)c2ccc(C)cc2)C1.Cl` [Compound 3j, 13-Butyl-6-methylene-4,8-di(p-toluenesulfonyl)-4,8,15-triazabicyclo[9.3.1]pentadeca-1(15),11,13-triene]: the midpoint of inhibition in data set [2], the IC50, lay at 500 nM. Moreover, in data set [1], the “therapeutic indices (CC50/IC50 for CD4)” value is “exceeding 100”.
